The list is not random: actives were taken first. Their share in the collection is about 4.1%.
hERG rescue: hERG (human) protection from proarrhythmic block; Q12809; CHO-hERG, FluxOR thallium flux, dofetilide IC70 present; activation (rescue from dofetilide block), less the hit threshold, % at 10 µM; 0.51% of 310,000 active; AID 1511;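 active = activation above the mean of controls blocked by dofetilide plus 5 SD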;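 also: thallium influx through hERG after potassium depolarization seen as dye fluorescence rise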
Target sequence (Q12809 whole entry, looked up): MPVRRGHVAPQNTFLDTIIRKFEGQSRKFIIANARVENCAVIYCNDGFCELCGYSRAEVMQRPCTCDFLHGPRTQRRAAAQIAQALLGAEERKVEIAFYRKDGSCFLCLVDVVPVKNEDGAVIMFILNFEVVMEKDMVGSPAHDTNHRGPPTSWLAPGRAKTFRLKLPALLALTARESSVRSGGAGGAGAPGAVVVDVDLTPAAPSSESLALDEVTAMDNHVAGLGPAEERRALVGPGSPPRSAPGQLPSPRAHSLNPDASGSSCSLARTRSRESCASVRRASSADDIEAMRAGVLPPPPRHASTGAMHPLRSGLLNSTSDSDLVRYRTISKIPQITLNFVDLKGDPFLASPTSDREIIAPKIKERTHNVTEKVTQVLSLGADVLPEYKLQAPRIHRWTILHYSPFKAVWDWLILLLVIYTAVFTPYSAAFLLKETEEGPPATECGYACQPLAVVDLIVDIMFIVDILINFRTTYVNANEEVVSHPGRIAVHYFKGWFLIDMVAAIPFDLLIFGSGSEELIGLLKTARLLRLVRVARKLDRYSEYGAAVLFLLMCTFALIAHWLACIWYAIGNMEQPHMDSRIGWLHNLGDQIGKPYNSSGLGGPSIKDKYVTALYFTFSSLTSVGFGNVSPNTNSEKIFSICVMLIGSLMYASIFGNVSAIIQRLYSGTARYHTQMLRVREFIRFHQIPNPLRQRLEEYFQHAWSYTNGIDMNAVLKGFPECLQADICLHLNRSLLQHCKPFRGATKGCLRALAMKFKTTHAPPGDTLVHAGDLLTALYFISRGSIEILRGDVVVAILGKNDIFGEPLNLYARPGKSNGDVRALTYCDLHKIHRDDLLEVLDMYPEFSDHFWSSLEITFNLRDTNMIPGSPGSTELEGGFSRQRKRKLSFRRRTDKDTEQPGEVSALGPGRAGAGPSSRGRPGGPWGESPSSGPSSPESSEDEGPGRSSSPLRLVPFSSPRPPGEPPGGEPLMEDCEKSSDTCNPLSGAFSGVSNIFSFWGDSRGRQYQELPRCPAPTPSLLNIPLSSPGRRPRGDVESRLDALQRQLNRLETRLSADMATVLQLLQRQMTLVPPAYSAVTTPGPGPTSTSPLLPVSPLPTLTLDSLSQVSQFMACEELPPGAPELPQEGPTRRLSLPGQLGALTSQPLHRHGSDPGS
KCNK9 block: blocks the human KCNK9 two-pore domain potassium channel; AID 488922; HEK293 KCNK9, FluxOR thallium flux fluorescence; hits give low values; 1.2% of 310,000 active; B-score at 10 µM;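 active = ratio B-score over 3 SD below the library mean, with starting fluorescence within 5 SD of its mean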;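 also: negative B-score means less thallium flux so channel inhibition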
KCC2 mod: KCC2 (human) Cl- transport modulation. Q9H2X9. KCC2 cells, thallium flux FluoZin-2 fluorescence. B-score of Tl+ flux slope (higher = more flux/activation; lower = inhibition) at 10 µM. 2.2% of 190,000 active. AID 1456;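 active = thallium flux slope and its plate-corrected score both differing from the plate sample mean at a set confidence after two filtering rounds, in either direction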;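 also: slope of fluorescence scaled to starting intensity during 10 to 20 s after thallium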
KCNQ1 act: potentiates or activates the human KCNQ1 potassium channel | P51787 | 0.35% of 310,000 active | B-score at 10 µM | AID 2648 | CHO-K1 KCNQ1, thallium flux FluxOR fluorescence; hits give high values;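 active = fluorescence ratio B-score, a plate-corrected score, at least three library SD, with initial intensity B-score within 5 SD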
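System: Stable KCNQ1 CHO-K1 line | Incubation: 90 min dye loading and 20 min compound exposure, both at room temperature | Measure: Ratio B score | Medium: Assay buffer for compound exposure, DMSO matched across wells | Compound dosing: Single-concentration screen | Probe or stimulus: K+/Tl+ depolarizing stimulus | Measured by: Kinetic FluxOR fluorescence, 10 s baseline plus 110 s post-stimulus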
KCNQ1 block: human KCNQ1 channel inhibition. P51787. CHO-K1 KCNQ1, FluxOR thallium flux fluorescence; hits give high values. B-score at 10 µM. 1.3% of 310,000 active;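 active = compounds whose thallium flux B-score, printed positive for inhibition, exceeds three library SD while starting fluorescence stays within three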;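 also: channel opened by potassium depolarization with thallium stimulus after 20 min compound exposure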
KCNK3 block: human KCNK3 channel inhibition, primary screen | CHO-KCNK3 thallium flux, FluxOR fluorescence; hits give low values | B-score at 10 µM | 0.84% of 340,000 active;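 active = B-score under library mean minus 4 SD, starting fluorescence ratio at most library mean plus 5 SD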;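 also: more negative B-score means stronger inhibition of thallium flux through KCNK3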
KCC2 secondary: KCC2 (human) modulation, secondary assay | shares compounds with KCC2 mod | 15% of 3,700 active | HEK293-KCC2, thallium flux, FluoZin2 fluorescence; hits give high values | normalised thallium flux (F/F0 slope) at 10 µM;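 active = thallium flux slope above the same plate's solvent-only control mean plus 3 SD; inconclusive = the two replicate wells disagree; inactive = no significant difference from solvent-only control wells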
KCC2 bumet counter: thallium flux despite bumetanide block in KCC2 cells, secondary assay 3; shares compounds with KCC2 mod; HEK293-KCC2 + bumetanide/ouabain, thallium flux FluoZin2; hits give high values; normalized thallium flux at 10 µM; 49% of 3,700 active; AID 1714;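 active = thallium entry rate above the same plate's blocked-transporter control wells by more than 3 SD; inconclusive = the two repeat wells disagree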;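 also: raw slope of fluorescence over initial fluorescence between 10 and 20 s after thallium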
KCC2 secondary2: confirmation of human KCC2 transport modulators. 23% of 3,700 active. shares compounds with KCC2 mod. HEK293-KCC2, thallium flux FluoZin2 fluorescence; actives lie on both sides; F/F0 rise rate, 10–20 s post-thallium. AID 1715. normalized thallium flux at 10 µM;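 active = thallium flux slope more than 3 SD above or below the plate's solvent-only control mean, mostly below; inconclusive = the two repeat wells disagreed; inactive = no significant shift from solvent-only controls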
HEK counter1: acts in parental HEK cells, KCC2 counter-screen. shares compounds with KCC2 mod. HEK293 parental cells, thallium flux FluoZin2, ouabain; baseline-ratio fluorescence slope, 10–20 s after thallium. thallium flux rate (normalised fluorescence) at 10 µM. 46% of 3,700 active;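 active = thallium flux rate significantly above the same plate's solvent-only control wells, beyond their mean plus 3 SD; inconclusive = the two replicate wells gave conflicting results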
KCC2 ouabain: modulates human KCC2 on retest with ouabain. shares compounds with KCC2 mod. HEK293-KCC2, thallium flux FluoZin2 fluorescence; bidirectional: low = inhibitor, high = activator. raw Tl+ flux slope (below DMSO = inhibition, above = activation) at 10 µM. 48% of 3,700 active. AID 1717;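 active = thallium flux slope beyond 3 SD from same-plate DMSO control mean in most replicates, usually higher, sometimes lower; inconclusive = repeat tests gave conflicting results; inactive = no significant difference from controls in most replicates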;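 also: slope of initial-normalized fluorescence between seconds 10 and 20 after thallium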
HEK counter2: counter-screen for KCC2 modulators: effect in parental HEK293 cells; shares compounds with KCC2 mod; thallium flux FluoZin-2 fluorescence slope; thallium flux slope at 10 µM; 33% of 3,700 active; AID 1718;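 active = thallium flux slope above the same plate's solvent-control mean plus 3 SD in both duplicate wells; inconclusive = duplicate wells that disagreed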;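 also: run without ouabain in cells lacking the KCC2 cotransporter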
Numbers stand for hits; i = inactive; ? = inconclusive; nt = no result shown.

SMILES | hERG rescue | KCNK9 block | KCC2 mod | KCNQ1 act | KCNQ1 block | KCNK3 block | KCC2 secondary | KCC2 bumet counter | KCC2 secondary2 | HEK counter1 | KCC2 ouabain | HEK counter2
O=C(/C=C/c1ccccc1)Nc1scc(-c2ccccc2)c1C(=O)O | i | i | -7.1 | i | i | i | i | ? | 0.026 | i | 0.013 | i
O=C(NCC1CCCN(C(=O)c2cscn2)C1)c1ccc(-c2ccccc2)cc1 (stereo not drawn) | i | i | -5.28 | i | i | i | i | i | 0.0207 | ? | 0.0122 | i
COc1ccc(S(=O)(=O)N(CCc2ccccc2)CC(=O)O)cc1Cl | i | i | -3.77 | i | i | i | i | ? | 0.0268 | i | 0.0168 | i
Cc1ccc(O)c(N=Nc2ccccc2)n1 | i | i | nt | i | i | i | nt | nt | nt | nt | nt | nt
COc1ccc(N/C(N)=N/c2nc(CSc3ccc(C)cc3)cc(=O)[nH]2)cc1 | i | i | nt | i | i | i | i | i | i | i | i | i
COC(=O)[C@H](CC(C)C)NC(=O)Cn1cnc2c(NCc3ccccc3)ncnc21 | nt | nt | nt | nt | nt | i | nt | nt | nt | nt | nt | nt
COc1ccc(Oc2c(C(F)(F)F)oc3cc(OCC(=O)O)ccc3c2=O)cc1 | i | i | nt | i | i | i | nt | nt | nt | nt | nt | nt
CC(C)(C)c1ccc(/C=N/NC(=S)Nc2cccnc2)cc1 | i | i | 12 | i | i | nt | i | 0.032 | i | 0.012 | ? | 0.011
CC(C)NC(=O)C1CCCN(c2nnc(-n3cccc3)s2)C1 (stereo not drawn) | i | i | i | i | i | i | nt | nt | nt | nt | nt | nt
Cc1ccc(-c2csc(NC(=S)NC(=O)c3ccco3)n2)cc1 | i | i | 32.3 | 28 | i | i | 0.0157 | 0.0469 | i | 0.0279 | 0.0394 | 0.0132
CC[C@@H](C(=O)[C@@H](C)[C@@H](O)[C@H](C)[C@@H]1O[C@@H]([C@@H](CC)C(=O)O)CC[C@@H]1C)[C@H]1O[C@]2(C=C[C@@H](O)[C@]3(CC[C@@](C)([C@H]4CC[C@](O)(CC)[C@H](C)O4)O3)O2)[C@H](C)C[C@@H]1C | nt | nt | nt | nt | nt | i | nt | nt | nt | nt | nt | nt
Fc1ccc(CNc2nc(-c3ccccc3)nc3ccccc23)cc1 | i | i | i | i | i | i | nt | nt | nt | nt | nt | nt
CC(C)n1c(O)c(N=NC(=O)C2COc3ccccc3O2)c2ccccc21 (stereo not drawn) | 23 | i | 10 | i | i | i | i | 0.028 | i | 0.03 | 0.031 | 0.026
O=C(N/N=C1\CCCc2ccccc21)c1cccc([N+](=O)[O-])c1 | i | i | 4.4 | i | i | i | ? | 0.0226 | i | 0.0117 | i | 0.0117
CCOC(=O)C1C(=O)NC(C(=O)OCC)(C(=O)OCC)C1CC (stereo not drawn) | nt | nt | nt | nt | nt | i | nt | nt | nt | nt | nt | nt
CCOc1ccc(S(=O)(=O)Nc2cc(NS(=O)(=O)c3ccc(OCC)cc3)cc(C(=O)O)c2)cc1 | nt | nt | nt | nt | nt | i | nt | nt | nt | nt | nt | nt
COc1ccc(C(=O)NC(=S)Nc2ccc(CN3CCOCC3)cc2)cc1OC | i | i | i | i | i | i | nt | nt | nt | nt | nt | nt
CC1CCCC(NC(=O)CCC(=O)c2ccc(F)cc2)C1C (stereo not drawn) | i | i | -4 | i | i | i | i | i | i | i | i | i
Cc1ccc(NC(=O)c2cccs2)cc1NC(=O)c1ccccc1Cl | i | i | nt | i | i | i | nt | nt | nt | nt | nt | nt
O=[N+]([O-])c1ccc(-c2cn(-c3ccccc3F)c(=S)[nH]2)cc1 | i | i | 5.8 | i | i | i | i | 0.012 | i | 0.0089 | ? | 0.011
Cc1cc(=O)[nH]c(N2CCN(Cc3ccccc3)CC2)n1 | i | i | i | i | i | i | nt | nt | nt | nt | nt | nt
Cn1c(NC(=S)Nc2ccccc2)nc2ccccc21 | i | i | 7.4 | i | i | i | ? | 0.064 | i | 0.023 | 0.043 | 0.014
CC(C)c1ccc(-c2c(NCCc3ccccc3)c(=O)c2=O)cc1 | i | i | nt | i | i | i | nt | nt | nt | nt | nt | nt
N#CCCCSc1ncccc1-c1nc2ccccc2[nH]1 | i | i | i | i | i | i | i | i | i | i | i | i
O=C(NCC(c1ccco1)N1CCc2ccccc2C1)c1cccc([N+](=O)[O-])c1 (stereo not drawn) | i | i | nt | i | i | i | nt | nt | nt | nt | nt | nt
SMILES | hERG rescue | KCNK9 block | KCC2 mod | KCNQ1 act | KCNQ1 block | KCNK3 block | KCC2 secondary | KCC2 bumet counter | KCC2 secondary2 | HEK counter1 | KCC2 ouabain | HEK counter2
Cc1sc2nc(CSc3ncn[nH]3)[nH]c(=O)c2c1C | i | i | i | i | i | i | nt | nt | nt | nt | nt | nt
C/C(=N/NC(=O)c1cccs1)c1ccco1 | i | i | 4.7 | i | i | i | i | 0.0153 | i | ? | ? | 0.0109
FC(F)(F)c1ccc(Cl)c(-n2c(-c3cc(C4CC4)[nH]n3)n[nH]c2=S)c1 | i | i | 4.1 | i | i | i | i | 0.016 | i | ? | ? | i
O=C1NCC(O)=C1C=NCCO | i | i | nt | i | i | i | i | i | i | i | i | i
O=C(Nc1nnc(C(F)(F)F)s1)C1COc2ccccc2O1 (stereo not drawn) | i | i | -3.8 | i | i | i | i | i | i | i | i | i
CN1C(=S)SC(C)(C)C1NO (stereo not drawn) | i | i | -4.66 | i | i | i | i | i | i | i | i | i
CCC(C)(C)C1CCC(=NNC(=S)Nc2cccnc2)CC1 (stereo not drawn) | i | i | 24 | i | i | i | i | 0.039 | i | 0.022 | 0.042 | 0.013
CCn1c(SCc2nc(-c3ccccc3)no2)nnc1-c1cccs1 | i | i | nt | i | i | i | i | i | i | i | 0.0158 | ?
Clc1ccc(Oc2nc(N3CCOCC3)nc(N3CCOCC3)n2)cc1 | i | i | 7.6 | i | i | i | i | i | i | i | i | ?
COc1cccc(NC(=O)C2CCN(C(=O)[C@@H]3Cc4ccccc4CN3C(=O)OC(C)(C)C)CC2)c1 | i | i | nt | i | i | i | nt | nt | nt | nt | nt | nt
COc1ccc2c(c1)OC[C@H]1[C@H]2N2C(=O)CN(CCc3c[nH]c4ccccc34)C(=O)[C@@]2(C)[C@H]1c1ccccc1 | nt | nt | nt | nt | nt | i | nt | nt | nt | nt | nt | nt
O=C(CCc1nnc(COc2ccccc2)o1)NCc1ccccc1C(F)(F)F | i | i | -3.2 | i | i | i | i | i | i | i | 0.017 | i
Cn1cc(Br)c(C(=O)Nc2c(F)c(F)c(F)c(F)c2F)n1 | i | i | -3.61 | i | i | i | ? | ? | i | i | i | i
COCC(=O)Nc1cc(OC)ccc1OC | i | i | nt | i | i | i | i | ? | i | ? | i | ?
